Measured values from PMC6345172 (Cancer letters, 2018).

Assays:
MKN45 cells = test: MTT cell proliferation assay, MKN45; format: cell-based; conditions: Homo sapiens, MKN-45, 72 h, read-out: IC50 on MKN45 cells
Summary of the method: (§1)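 Cells seeded overnight in 96-well plates, then exposed to a range of test compound concentrations for 72 h. MTT added for 2 h, medium removed, formazan dissolved in DMSO, and OD570 read. Viability normalized to untreated cells from the same experiment. IC50 calculated from concentration–response data. MTT run in triplicate; means ± SEM of three experiments.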

AGS cells = test: MTT cell proliferation assay, AGS; format: cell-based; conditions: Homo sapiens, 72 h, read-out: IC50 on AGS cells
Summary of the method: as §1

IC50 (MKN45 cells): 13.7 ± 0.8 µM
IC50 (AGS cells): 27.8 ± 1.1 µM
Structure (SMILES): COc1ccc(CCCOC(Cn2ccnc2)c2ccc(OC)cc2)cc1 (centres unmarked) [SKF96365]
